Measured values: ChEMBL document CHEMBL1141001, “Synthesis of trans-caffeate analogues and their bioactivities against HIV-1 integrase and cancer cell lines” (Bioorg Med Chem Lett, 2008)

Tests used:
[1] = biological target: Human immunodeficiency virus type 1 integrase (Human immunodeficiency virus 1, UniProt Q7ZJM1); experiment: Inhibition of HIV1 integrase by ELISA
In short: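 HIV-1 integrase activity was read out by ELISA, and inhibition was expressed as an IC50.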

[2] = Cytotoxicity against human BCG823 cells by MTT assay; assay type: functional, cell-based
BEL-7404 (Homo sapiens) = experiment: Cytotoxicity against human BEL-7404 cells by MTT assay
MCF7 = experiment: Cytotoxicity against human MCF7 cells by MTT assay; assay type: functional, cell-based
A549 = experiment: Cytotoxicity against human A549 cells by MTT assay; assay type: functional, cell-based

Chain of Human immunodeficiency virus type 1 integrase (Q7ZJM1 whole entry): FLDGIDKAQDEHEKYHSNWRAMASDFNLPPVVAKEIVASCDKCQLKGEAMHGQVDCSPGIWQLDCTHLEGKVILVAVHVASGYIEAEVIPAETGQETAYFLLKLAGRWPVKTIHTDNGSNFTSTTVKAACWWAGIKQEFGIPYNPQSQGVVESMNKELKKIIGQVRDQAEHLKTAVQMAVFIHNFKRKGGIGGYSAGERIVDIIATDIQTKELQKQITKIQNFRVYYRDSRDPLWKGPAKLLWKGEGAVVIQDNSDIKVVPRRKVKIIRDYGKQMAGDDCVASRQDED

Structure (SMILES): CCCCCCCOC(=O)/C=C/c1ccc(O)c(O)c1
- IC50 [1]: > 100 µM

Structure (SMILES): O=C(O)/C=C/c1cc(O)c(O)c([N+](=O)[O-])c1
- IC50 [1]: 26.8 µM

Structure (SMILES): O=C(O)/C=C/c1ccc(O)c(O)c1[N+](=O)[O-]
- IC50 [1]: > 100 µM

Structure (SMILES): CCCOC(=O)/C=C/c1ccc(O)c(O)c1
- IC50 [1]: > 100 µM

Structure (SMILES): COc1cc(/C=C/C(=O)OC2CC3CCC2(C)C3(C)C)cc(Cl)c1O (stereo not drawn)
- IC50 [1]: > 100 µM

Structure (SMILES): COc1cc(/C=C/C(=O)O)cc(Br)c1O
- IC50 [1]: > 100 µM

Structure (SMILES): COc1c(O)ccc(/C=C/C(=O)O)c1[N+](=O)[O-]
- IC50 [1]: > 100 µM

Structure (SMILES): CCCCCCCCOC(=O)/C=C/c1ccc(O)c(O)c1
- IC50 [1]: > 100 µM

Structure (SMILES): CCC(C)OC(=O)/C=C/c1ccc(O)c(O)c1 (stereo not drawn)
- IC50 [1]: > 100 µM

Structure (SMILES): CC(C)(C)OC(=O)/C=C/c1ccc(O)c(O)c1
- IC50 [1]: > 100 µM

Structure (SMILES): CCCCCCC(C)OC(=O)/C=C/c1ccc(O)c(O)c1 (stereo not drawn)
- IC50 [1]: > 100 µM

Structure (SMILES): CCCCCCCCCCCCCCCCCCOC(=O)/C=C/c1ccc(O)c(O)c1
- IC50 [1]: > 100 µM

Structure (SMILES): O=C(/C=C/c1ccc(O)c(O)c1)Oc1ccccc1
- IC50 [2]: 56.6 µM
- IC50 (BEL-7404 (Homo sapiens)): 44.3 µM
- IC50 (MCF7): 5.9 µM
- IC50 [1]: > 100 µM
- IC50 (A549): 75.9 µM

Structure (SMILES): O=C(/C=C/c1ccc(O)c(O)c1)OC1CCCCC1
- IC50 [2]: 97.6 µM
- IC50 (BEL-7404 (Homo sapiens)): 15.5 µM
- IC50 (MCF7): 30.3 µM
- IC50 [1]: > 100 µM
- IC50 (A549): 89.3 µM

Structure (SMILES): COc1c(O)ccc(/C=C/C(=O)OCCc2ccccc2)c1[N+](=O)[O-]
- IC50 [1]: > 100 µM

Structure (SMILES): COc1c(O)ccc(/C=C/C(=O)OC2CC3CCC2(C)C3(C)C)c1[N+](=O)[O-] (stereo not drawn)
- IC50 [2]: 32.1 µM
- IC50 (BEL-7404 (Homo sapiens)): 6.6 µM
- IC50 (MCF7): 62.3 µM
- IC50 [1]: > 100 µM
- IC50 (A549): 21.1 µM

Structure (SMILES): COc1cc(/C=C/C(=O)O)cc([N+](=O)[O-])c1O
- IC50 [1]: > 100 µM

Structure (SMILES): COc1cc(/C=C/C(=O)OCCc2ccccc2)cc([N+](=O)[O-])c1O
- IC50 [2]: > 300 µM
- IC50 (BEL-7404 (Homo sapiens)): > 300 µM
- IC50 (MCF7): > 300 µM
- IC50 [1]: > 100 µM
- IC50 (A549): > 300 µM

Structure (SMILES): COc1cc(/C=C/C(=O)OC2CC3CCC2(C)C3(C)C)cc([N+](=O)[O-])c1O (stereo not drawn)
- IC50 [1]: > 100 µM

Structure (SMILES): COc1cc(/C=C/C(=O)O)cc(Cl)c1O
- IC50 [1]: > 100 µM

Structure (SMILES): COc1cc(/C=C/C(=O)OCCc2ccccc2)cc(Cl)c1O
- IC50 [1]: > 100 µM

Structure (SMILES): COc1cc(/C=C/C(=O)OCCc2ccccc2)cc(Br)c1O
- IC50 [2]: > 300 µM
- IC50 (BEL-7404 (Homo sapiens)): > 300 µM
- IC50 (MCF7): > 300 µM
- IC50 [1]: > 100 µM
- IC50 (A549): > 300 µM

Structure (SMILES): COc1cc(/C=C/C(=O)OC2CC3CCC2(C)C3(C)C)cc(Br)c1O (stereo not drawn)
- IC50 [1]: > 100 µM

Structure (SMILES): CC(C)(COC(=O)/C=C/c1ccc(O)c(O)c1)[N+](=O)[O-]
- IC50 [1]: > 100 µM

Structure (SMILES): O=C(/C=C/c1cc(O)c(O)c([N+](=O)[O-])c1)OCCc1ccccc1
- IC50 [2]: 22.9 µM
- IC50 (BEL-7404 (Homo sapiens)): 59.7 µM
- IC50 (MCF7): 12.3 µM
- IC50 [1]: 25 µM
- IC50 (A549): 11.4 µM

Structure (SMILES): CC(C)OC(=O)/C=C/c1ccc(O)c(O)c1
- IC50 [1]: > 100 µM

Structure (SMILES): C=CCOC(=O)/C=C/c1ccc(O)c(O)c1
- IC50 [1]: > 100 µM

Structure (SMILES): C#CCOC(=O)/C=C/c1ccc(O)c(O)c1
- IC50 [1]: > 100 µM

Structure (SMILES): O=C(/C=C/c1ccc(O)c(O)c1[N+](=O)[O-])OCCc1ccccc1
- IC50 [2]: 27.8 µM
- IC50 (BEL-7404 (Homo sapiens)): 10.2 µM
- IC50 (MCF7): 28.8 µM
- IC50 [1]: > 100 µM
- IC50 (A549): 8.7 µM

Structure (SMILES): CC1(C)C2CCC1(C)C(OC(=O)/C=C/c1ccc(O)c(O)c1[N+](=O)[O-])C2 (stereo not drawn)
- IC50 [2]: 117 µM
- IC50 (BEL-7404 (Homo sapiens)): 28.7 µM
- IC50 (MCF7): 40.7 µM
- IC50 [1]: 13.5 µM
- IC50 (A549): 52.9 µM

Structure (SMILES): O=C(/C=C/c1ccc(O)c(O)c1)Oc1ccc2ccccc2c1
- IC50 [2]: 59.8 µM
- IC50 (BEL-7404 (Homo sapiens)): 58.1 µM
- IC50 (MCF7): 12.8 µM
- IC50 [1]: > 100 µM
- IC50 (A549): 50 µM

Structure (SMILES): CC1(C)C2CCC1(C)C(OC(=O)/C=C/c1ccc(O)c(O)c1)C2 (stereo not drawn)
- IC50 [2]: 101 µM
- IC50 (BEL-7404 (Homo sapiens)): 28.2 µM
- IC50 (MCF7): > 300 µM
- IC50 [1]: 19.9 µM
- IC50 (A549): 19.5 µM

Structure (SMILES): CC1(C)C2CCC1(C)C(OC(=O)/C=C/c1cc(O)c(O)c([N+](=O)[O-])c1)C2 (stereo not drawn)
- IC50 [1]: > 100 µM

Structure (SMILES): O=C(/C=C/c1ccc(O)c(O)c1)OCc1ccccc1 [BENZYL CAFFEATE]
- IC50 [2]: 48.1 µM
- IC50 (BEL-7404 (Homo sapiens)): 17.4 µM
- IC50 (MCF7): 14.1 µM
- IC50 [1]: > 100 µM
- IC50 (A549): 27.3 µM

Structure (SMILES): CCCCOC(=O)/C=C/c1ccc(O)c(O)c1 [BUTYL CAFFEATE]
- IC50 [1]: > 100 µM

Structure (SMILES): O=C(/C=C/c1ccc(O)c(O)c1)OCCc1ccccc1 [CAFFEIC ACID PHENETHYL ESTER]
- IC50 [2]: 44.6 µM
- IC50 (BEL-7404 (Homo sapiens)): 5.5 µM
- IC50 (MCF7): 26.7 µM
- IC50 [1]: > 100 µM
- IC50 (A549): 83.6 µM

Structure (SMILES): O=C(O)/C=C/c1ccc(O)c(O)c1 [CAFFEIC ACID]
- IC50 [1]: > 100 µM

Structure (SMILES): CCOC(=O)/C=C/c1ccc(O)c(O)c1 [ETHYL CAFFEATE]
- IC50 [1]: > 100 µM

Structure (SMILES): COc1cc(/C=C/C(=O)O)ccc1O [FERULATE]
- IC50 [1]: > 100 µM

Structure (SMILES): COC(=O)/C=C/c1ccc(O)c(O)c1 [METHYLCAFFEATE]
- IC50 [1]: > 100 µM
